# Experimental data from ChEMBL document CHEMBL3124940, “Design, synthesis and biological evaluation of D-ring opened galantamine analogs as multifunctional anti-Alzheimer agents” (Eur J Med Chem, 2014).
# Assays:
# [1] = target: Acetylcholinesterase (Electrophorus electricus, UniProt O42275); experiment: Inhibition of electric eel AChE using acetylthiocholine iodide as substrate preincubated for 5 mins followed by substrate addition measured after 5 mins by Ellman's method
# [2] = target: Cholinesterase (Equus caballus, UniProt P81908); experiment: Inhibition of equine serum BChE using butyrylthiocholine iodide as substrate preincubated for 5 mins followed by substrate addition measured after 5 mins by Ellman's method
# Cholinesterase, sequence (P81908 whole entry): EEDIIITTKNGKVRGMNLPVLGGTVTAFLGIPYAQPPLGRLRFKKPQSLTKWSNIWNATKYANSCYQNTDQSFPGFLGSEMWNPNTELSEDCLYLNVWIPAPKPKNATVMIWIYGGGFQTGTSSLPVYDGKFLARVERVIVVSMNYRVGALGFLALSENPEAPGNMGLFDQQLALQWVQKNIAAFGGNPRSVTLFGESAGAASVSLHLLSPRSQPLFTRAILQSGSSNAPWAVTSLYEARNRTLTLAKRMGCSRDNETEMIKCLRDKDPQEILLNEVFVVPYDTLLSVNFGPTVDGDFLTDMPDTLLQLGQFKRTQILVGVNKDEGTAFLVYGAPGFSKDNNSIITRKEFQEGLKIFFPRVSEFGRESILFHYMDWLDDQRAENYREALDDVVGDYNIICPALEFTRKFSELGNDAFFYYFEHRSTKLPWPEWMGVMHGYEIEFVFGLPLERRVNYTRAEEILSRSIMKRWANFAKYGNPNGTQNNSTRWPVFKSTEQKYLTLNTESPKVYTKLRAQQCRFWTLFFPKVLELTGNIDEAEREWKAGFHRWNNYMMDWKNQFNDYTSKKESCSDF
# Outline: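 Ellman's method with equine serum BChE and butyrylthiocholine iodide; DTNB read-out at 412 nm, 25 °C. Phosphate buffer pH 8.0. At least five concentrations (normally 10^-4 to 10^-9 M), each in triplicate, to build the inhibition curve. Data are means of at least three determinations.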
# [3] = Selectivity ratio of IC50 for electric eel AChE to IC50 for equine serum BChE
# Outline: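 AChE is electric eel Type VI-S with acetylthiocholine; BChE is equine serum with butyrylthiocholine. At least five concentrations, each in triplicate. Ratio = IC50(AChE)/IC50(BChE).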
# Acetylcholinesterase, sequence (O42275 whole entry): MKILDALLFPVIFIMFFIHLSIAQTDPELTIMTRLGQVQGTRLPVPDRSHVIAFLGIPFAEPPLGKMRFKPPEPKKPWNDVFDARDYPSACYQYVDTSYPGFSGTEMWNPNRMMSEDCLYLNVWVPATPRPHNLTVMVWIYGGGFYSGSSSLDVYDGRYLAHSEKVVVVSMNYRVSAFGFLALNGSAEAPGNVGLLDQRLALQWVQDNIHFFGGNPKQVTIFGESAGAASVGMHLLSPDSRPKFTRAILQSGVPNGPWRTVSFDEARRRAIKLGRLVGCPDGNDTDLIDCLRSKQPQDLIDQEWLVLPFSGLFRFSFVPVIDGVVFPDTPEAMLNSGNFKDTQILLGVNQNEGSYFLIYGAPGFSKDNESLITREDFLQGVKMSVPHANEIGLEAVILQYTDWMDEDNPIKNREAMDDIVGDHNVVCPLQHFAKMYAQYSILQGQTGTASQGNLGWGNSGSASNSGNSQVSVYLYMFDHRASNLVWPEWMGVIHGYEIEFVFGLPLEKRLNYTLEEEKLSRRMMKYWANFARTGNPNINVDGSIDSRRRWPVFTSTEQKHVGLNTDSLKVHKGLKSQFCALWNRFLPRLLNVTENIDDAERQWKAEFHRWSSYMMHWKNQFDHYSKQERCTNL
SMILES,IC50 [1] [µM],IC50 [2] [µM],Ratio IC50 [3]
CCN(C)Cc1cccc2oc3cc(OC)ccc3c12,> 50,,
CCN(CC)Cc1cccc2[nH]c3cc(OC)ccc3c12,37.9,14.9,2.54
CC(C)NCc1cccc2[nH]c3cc(O)ccc3c12,43.5,17.3,3.54
COc1ccc2c(c1)oc1cccc(CNC(C)C)c12,11.6,13.5,0.86
